# Published values collected from several papers.
# Lines come from different studies, so protocols differ.
# Target: Cyclin-dependent kinase-like 3 (CDKL3, Homo sapiens, UniProt Q8IVW4)
Structure (SMILES),read-out,method,concentration,remaining binding [%]
N[C@H]1CCN(c2nccc(-c3cnn4ncccc34)n2)C1,binding,,1 µM,100
CC(C)CC(=O)N1CCc2nc(-c3ccc(Br)cc3)nc(N(C)Cc3ccccc3)c2C1,cell-free assay,competition with immobilised ligand,0.1 µM,89
C[C@@H]1CCN(c2nccc(-c3cnn4ncccc34)n2)C1,binding,,1 µM,93
FC(F)(F)Oc1cccc(-c2cnc3ccc(-c4ccncc4)nn23)c1,cell-free assay,competition with immobilised ligand,5 µM,85
O=C(NCCCN1CCOCC1)c1ccc(Nc2nccc(-c3cc4ccccc4s3)n2)cc1,binding,competition with immobilised ligand,1 µM,89
CC(C)(O)c1cncc(-c2nc3ccc(F)cc3n2C2CC2)c1,cell-free assay,competition with immobilised ligand,1 µM,84
Nc1ncc2c(n1)-c1c([nH]c3ccc(C#CC4CC4)cc13)CCCC2,binding,competition with immobilised ligand,1 µM,83
CN(C)c1nccc(-c2cnc3ncccn23)n1,binding,,1 µM,100
CNCc1ccccc1-c1csc([C@@H](C)Nc2nc(C)nc3cc(OC)c(OC)cc23)c1,cell-free assay,competition with immobilised ligand,1 µM,99
COc1ncc2cc3ccccc3nc2c1C#N,binding,competition with immobilised ligand,5 µM,85
COc1cnc(Nc2cccc(S(N)(=O)=O)c2)nc1N1CCN(c2ccccc2)CC1,binding,competition with immobilised ligand,1 µM,100
CCCCN(CCCC)C(=O)CN1C[C@H](c2cc(OC)c3c(c2)OCO3)[C@@H](C(=O)O)[C@@H]1CC(C)(C)CCC,cell-free assay,competition with immobilised ligand,1 µM,100
O=C(NCC1CCOCC1)c1n[nH]cc1NC(=O)c1c(F)cccc1F,binding,competition with immobilised ligand,1 µM,100
CO[C@@H](C)c1c(Nc2ccc([C@H](N(C)C(=O)C3CCS(=O)(=O)CC3)C(F)(F)F)cc2)cnc2cc(Cl)nn12,cell-free assay,competition with immobilised ligand,1 µM,73
Cc1cnn2ncc(-c3ccnc(N(C)C)n3)c2c1,binding,,1 µM,86
C=CC(=O)N1CCC(C(=O)NCC(=O)N2CCN(c3nc(-c4cnc(N)nc4C(F)F)nc(N4CCOCC4)n3)CC2)CC1,binding,competition with immobilised ligand,1 µM,100
Cc1cnc(Nc2ccc(C(=O)N3CCC(N4CCCC4)CC3)cc2)nc1-c1cc2ccccc2s1,binding,competition with immobilised ligand,1 µM,89
Cc1noc([C@H]2C[C@@H](c3ccc(C(F)(F)F)cc3)CN(C(=O)N3CCS(=O)(=O)C3)C2)n1,binding,competition with immobilised ligand,1 µM,81
O=C(c1ccc(Nc2nccc(-c3cc4ccccc4s3)n2)cc1)N1CCC(N2CCCC2)CC1,binding,competition with immobilised ligand,1 µM,58
CN(CCCC(F)(F)F)c1nccc(-c2cnn3ncccc23)n1,binding,,1 µM,100
